Results from different studies.
Protocols differ between the studies behind these lines.
Target: Phosphorylase b kinase gamma catalytic chain, skeletal muscle/heart isoform (PHKG1, Homo sapiens, UniProt Q16816)

SMILES	effect on	action	method	concentration	quantity	result
CS(=O)(=O)c1cc(C2(NC(=O)c3cncc4c3cnn4-c3ccc(F)cc3)CC2)ccn1	cell-free assay	–	competition with immobilised ligand	1 µM	remaining binding	78%
O=C(Nc1cnn(-c2csc(C(=O)NC3COC3)c2)c1)Nc1c(F)cccc1Cl	enzyme activity	inhibitor	–	5 µM	remaining activity	91.2%
NS(=O)(=O)c1cc(NC(=O)Cc2ccccc2)ccc1Oc1cccc(Cl)c1	cell-free assay	–	competition with immobilised ligand	1 µM	remaining binding	87%
CN1CC(Oc2cnc(C#N)cc2-c2ccn3nc(NC(=O)C4CC4)cc3c2)C1	enzyme activity	inhibitor	–	1 µM	inhibition	8%
CNC(=O)c1ccc(Nc2ncc(C(F)(F)F)c(NCc3nccnc3N(C)S(C)(=O)=O)n2)cc1	cell-free assay	–	competition with immobilised ligand	0.1 µM	remaining binding	100%
Nc1nc(NC2CCCCC2)sc1C(=O)c1ccccc1	enzyme activity	inhibitor	–	10 µM	remaining activity	105%
O=C1NC(=O)c2cc(Nc3ccc(F)cc3)c(Nc3ccc(F)cc3)cc21	cell-free assay	–	–	0.5 µM	remaining signal	94.8%
COc1cc2ncnc(Nc3ccc(Oc4ccccc4)c(C)c3C)c2cc1OC	enzyme activity	inhibitor	–	1 µM	inhibition	2%
N#CCCc1ccc2c(c1)-c1[nH]c3ccc([N+](=O)[O-])cc3c1CC(=O)N2	cell-free assay	–	–	0.5 µM	remaining signal	7.72%
CCCOc1ccc([C@H]2[C@H](C(=O)O)[C@@H](c3ccc4c(c3)OCO4)CN2CC(=O)Nc2c(CC)cccc2CC)cc1	cell-free assay	–	competition with immobilised ligand	1 µM	remaining binding	99%
Cc1sc(C(=O)NC2COC2)cc1-n1cc(NC(=O)Nc2c(F)cccc2Cl)cn1	enzyme activity	inhibitor	–	10 µM	remaining activity	84%
COc1cccc2c(NCc3ccccc3)nc(-n3c(N)nc4ccccc43)nc12	target engagement in cells	inhibitor	chemoproteomics	20 mM	inhibition	6.1%
CC(C)(C)c1nc(-c2cccc(NS(=O)(=O)c3c(F)cccc3F)c2F)c(-c2ccnc(N)n2)s1	enzyme activity	inhibitor	radiometric	1 µM	remaining activity	97%
FC(F)c1nc2ccccc2n1-c1nc(N2CCOCC2)nc(N2CCOCC2)n1	enzyme activity	inhibitor	–	10 µM	remaining activity	94%
Nc1nc(Nc2ccccc2)sc1C(=O)c1c(F)cccc1F	enzyme activity	inhibitor	–	10 µM	remaining activity	88%
N[C@@H]1CCN(c2nccc(-c3cnn4ncccc34)n2)C1	binding	–	–	1 µM	remaining binding	100%
CNCc1ccccc1-c1csc([C@H](C)Nc2nc(C)nc3cc(OC)c(OC)cc23)c1	cell-free assay	–	competition with immobilised ligand	1 µM	remaining binding	87%
CCCCNc1ncc2c(-c3ccc(F)cc3)nn(C[C@H]3CC[C@H](N)CC3)c2n1	target engagement in cells	inhibitor	chemoproteomics	20 mM	inhibition	26.4%
O=C(Nc1cnc(Oc2ccc(F)cc2)nc1)N1CCc2ncccc2[C@@H]1c1ccc(F)cc1	cell-free assay	–	competition with immobilised ligand	1 µM	remaining binding	100%
Cc1ccc(C(=O)Nc2ccc(CN3CCN(C)CC3)c(C(F)(F)F)c2)cc1C#Cc1cnc2cccnn12	enzyme activity	inhibitor	–	23.5 nM	remaining activity	100%
